According to ChEMBL document CHEMBL3297654, “Synthesis, antimicrobial and cytotoxic activities, and structure-activity relationships of gypsogenin derivatives against human cancer cells” (Eur J Med Chem, 2014):
Converted amounts (≈) assume the structure as drawn. The source made the active and inactive calls. No cut-off for these calls is given here.

Experiments:
HeLa [1] = experiment: Antiproliferative activity against human HeLa cells after 24 and 72 hrs by MTT assay; type: functional, cell-based
Procedure, shortened: (§1)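 ATCC human cell lines are kept in RPMI, DMEM or McCoy's 5A with 10–15% heat-inactivated FCS at 37 °C and 5% CO2. They are seeded at 1×10^4–1×10^5 cells/mL in 48-well plates and exposed to 0.5, 10, 20 or 40 µM. Viability is read by MTT (590 nm) at 24 and 72 h. Growth is expressed relative to untreated cells and IC50 is fitted, in triplicate.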

HeLa [2] = experiment: Induction of necrosis in human HeLa cells at 20 uM after 48 hrs by Hoechst 33258/propidium iodide staining based phase contrast microscopic analysis; type: functional
Procedure, shortened: (§2)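 Cells in 48-well plates treated with 0.5, 10, 20 or 40 µM for 24 and 48 h. Values are read at 48 h, 20 µM for test agents and 0.5 µM for controls. Staining is Hoechst 33258/propidium iodide double staining with fluorescence microscopy. Blue nuclei are viable or early-to-mid apoptotic, and pink nuclei are late apoptotic or necrotic. Apoptosis and necrosis are scored from chromatin condensation as % of cells. Cells are grown at 37 °C in 5% CO2 in RPMI, DMEM or McCoy's 5A with 10–15% heat-inactivated FCS.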

Bacillus cereus [3] = experiment: Antimicrobial activity against Bacillus cereus ATCC 11778 assessed as zone of inhibition at 30 uL for 24 hrs at 30 degC by disk diffusion test; type: functional
Procedure, shortened: (§3)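 Agar well diffusion on Mueller Hinton agar seeded with 0.1 mL broth culture (18–24 h), adjusted to 0.5 McFarland (about 1×10^8 bacteria or 1×10^6 yeast cells/mL). A 6 mm well is filled with 30 µL of compound from a fresh 1000 µg/mL DMSO stock. Plates are held at 30 °C for 24 h and inhibition zone diameter is read in mm.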

HT-29 [4] = experiment: Induction of apoptosis in human HT-29 cells at 20 uM after 48 hrs by Hoechst 33258/propidium iodide staining based phase contrast microscopic analysis; type: functional; procedure, shortened: as §2
HT-29 [5] = experiment: Antiproliferative activity against human HT-29 cells after 24 and 72 hrs by MTT assay; type: functional, cell-based; procedure, shortened: as §1
Candida tropicalis = experiment: Antimicrobial activity against Candida tropicalis assessed as zone of inhibition at 30 uL for 24 hrs at 30 degC by disk diffusion test; type: functional, organism-based; procedure, shortened: as §3
Bacillus subtilis [6] = experiment: Antimicrobial activity against Bacillus subtilis ATCC 6633 for 24 hrs by microdillution method; type: functional
Procedure, shortened: (§4)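 Broth microdilution. Compound is dissolved in DMSO (2 mg/mL) and diluted in Mueller Hinton broth as two-fold serial dilutions from 256 to 0.125 µg/mL. Bacteria are pre-grown in nutrient broth at 30 °C, and the final inoculum is about 10^6 cfu/mL. Tests are incubated 37 °C for 24 h. MIC is the lowest concentration giving complete inhibition. Streptomycin is the positive control.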

HL-60 [7] = experiment: Induction of necrosis in human HL60 cells at 20 uM after 48 hrs by Hoechst 33258/propidium iodide staining based phase contrast microscopic analysis; type: functional; procedure, shortened: as §2
[8] = Antiproliferative activity against human Saos2 cells after 24 and 72 hrs by MTT assay; type: functional, cell-based; conditions: SAOS-2; procedure, shortened: as §1
HL-60 [9] = experiment: Antiproliferative activity against human HL60 cells after 24 and 72 hrs by MTT assay; type: functional, cell-based; procedure, shortened: as §1
MCF7 [10] = experiment: Induction of necrosis in human MCF7 cells at 20 uM after 48 hrs by Hoechst 33258/propidium iodide staining based phase contrast microscopic analysis; type: functional; procedure, shortened: as §2
MCF7 [11] = experiment: Induction of apoptosis in human MCF7 cells at 20 uM after 48 hrs by Hoechst 33258/propidium iodide staining based phase contrast microscopic analysis; type: functional; procedure, shortened: as §2
HT-29 [12] = experiment: Induction of necrosis in human HT-29 cells at 20 uM after 48 hrs by Hoechst 33258/propidium iodide staining based phase contrast microscopic analysis; type: functional; procedure, shortened: as §2
SAOS-2 [13] = experiment: Induction of necrosis in human Saos2 cells at 20 uM after 48 hrs by Hoechst 33258/propidium iodide staining based […] microscopic analysis; type: functional; procedure, shortened: as §2
MCF7 [14] = experiment: Antiproliferative activity against human MCF7 cells after 24 and 72 hrs by MTT assay; type: functional, cell-based; procedure, shortened: as §1
Caco-2 [15] = experiment: Induction of necrosis in human Caco2 cells at 20 uM after 48 hrs by Hoechst 33258/propidium iodide staining based phase contrast microscopic analysis; type: functional; procedure, shortened: as §2
[16] = system: Staphylococcus epidermidis; experiment: Antimicrobial activity against Staphylococcus epidermidis ATCC 12228 assessed as zone of inhibition at 30 uL for 24 hrs at 37 degC by disk diffusion test; type: functional, organism-based
Procedure, shortened: (§5)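 Compound (30 µL of a fresh 1000 µg/mL DMSO stock) goes into a 6 mm well cut in Mueller Hinton agar inoculated with 0.1 mL broth culture adjusted to 0.5 McFarland (about 1×10^8 cells/mL). Plates are incubated 24 h at 37 °C, then zone of inhibition diameter is measured in mm.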

Bacillus thuringiensis [17] = experiment: Antimicrobial activity against Bacillus thuringiensis assessed as zone of inhibition at 30 uL for 24 hrs at 30 degC by disk diffusion test; type: functional; procedure, shortened: as §3
Salmonella typhimurium = experiment: Antimicrobial activity against Salmonella typhimurium ATCC 14028 assessed as zone of inhibition at 30 uL for 24 hrs at 37 degC by disk diffusion test; type: functional, organism-based; conditions: Salmonella enterica subsp. enterica serovar Typhimurium; procedure, shortened: as §5
Caco-2 [18] = experiment: Induction of apoptosis in human Caco2 cells at 20 uM after 48 hrs by Hoechst 33258/propidium iodide staining based phase contrast microscopic analysis; type: functional; procedure, shortened: as §2
Bacillus thuringiensis [19] = experiment: Antimicrobial activity against Bacillus thuringiensis for 24 hrs by microdillution method; type: functional; procedure, shortened: as §4
Candida albicans = experiment: Antimicrobial activity against Candida albicans ATCC 10231 assessed as zone of inhibition at 30 uL for 24 hrs at 30 degC by disk diffusion test; type: functional, organism-based; procedure, shortened: as §3
HL-60 [20] = experiment: Induction of apoptosis in human HL60 cells at 20 uM after 48 hrs by Hoechst 33258/propidium iodide staining based phase contrast microscopic analysis; type: functional; procedure, shortened: as §2
Caco-2 [21] = experiment: Antiproliferative activity against human Caco2 cells after 24 and 72 hrs by MTT assay; type: functional, cell-based; procedure, shortened: as §1
Pseudomonas aeruginosa = experiment: Antimicrobial activity against Pseudomonas aeruginosa ATCC 35032 assessed as zone of inhibition at 30 uL for 24 hrs at 37 degC by disk diffusion test; type: functional, organism-based; procedure, shortened: as §5
Bacillus subtilis [22] = experiment: Antimicrobial activity against Bacillus subtilis ATCC 6633 assessed as zone of inhibition at 30 uL for 24 hrs at 30 degC by disk diffusion test; type: functional; procedure, shortened: as §3
Staphylococcus aureus = experiment: Antimicrobial activity against Staphylococcus aureus ATCC 25923 assessed as zone of inhibition at 30 uL for 24 hrs at 37 degC by disk diffusion test; type: functional, organism-based; procedure, shortened: as §5
Saccharomyces cerevisiae = experiment: Antimicrobial activity against Saccharomyces cerevisiae ATCC 9763 assessed as zone of inhibition at 30 uL for 24 hrs at 30 degC by disk diffusion test; type: functional, organism-based; procedure, shortened: as §3
Nakaseomyces glabratus = experiment: Antimicrobial activity against Candida glabrata assessed as zone of inhibition at 30 uL for 24 hrs at 30 degC by disk diffusion test; type: functional, organism-based; procedure, shortened: as §3
Bacillus cereus [23] = experiment: Antimicrobial activity against Bacillus cereus ATCC 11778 for 24 hrs by microdillution method; type: functional; procedure, shortened: as §4
Klebsiella pneumoniae = experiment: Antimicrobial activity against Klebsiella pneumoniae ATCC 13882 assessed as zone of inhibition at 30 uL for 24 hrs at 37 degC by disk diffusion test; type: functional, organism-based; procedure, shortened: as §5
Cyberlindnera jadinii = experiment: Antimicrobial activity against Candida utilis ATCC 9950 assessed as zone of inhibition at 30 uL for 24 hrs at 30 degC by disk diffusion test; type: functional, organism-based; procedure, shortened: as §3
Enterococcus faecalis = experiment: Antimicrobial activity against Enterococcus faecalis ATCC 29212 assessed as zone of inhibition at 30 uL for 24 hrs at 37 degC by disk diffusion test; type: functional, organism-based; procedure, shortened: as §5
SAOS-2 [24] = experiment: Induction of apoptosis in human Saos2 cells at 20 uM after 48 hrs by Hoechst 33258/propidium iodide staining based phase contrast microscopic analysis; type: functional; procedure, shortened: as §2
Micrococcus luteus = experiment: Antimicrobial activity against Micrococcus luteus ATCC 9341 assessed as zone of inhibition at 30 uL for 24 hrs at 30 degC by disk diffusion test; type: functional, organism-based; procedure, shortened: as §3
Escherichia coli = experiment: Antimicrobial activity against Escherichia coli ATCC 25922 assessed as zone of inhibition at 30 uL for 24 hrs at 37 degC by disk diffusion test; type: functional, organism-based; procedure, shortened: as §5
HeLa [25] = experiment: Induction of apoptosis in human HeLa cells at 20 uM after 48 hrs by Hoechst 33258/propidium iodide staining based phase contrast microscopic analysis; type: functional; procedure, shortened: as §2
Proteus vulgaris = experiment: Antimicrobial activity against Proteus vulgaris ATCC 33420 assessed as zone of inhibition at 30 uL for 24 hrs at 37 degC by disk diffusion test; type: functional, organism-based; procedure, shortened: as §5

IC50 (HeLa [1]) [µM] | IC50 (HT-29 [5]) [µM] | IC50 (HL-60 [9]) [µM] | IC50 (MCF7 [14]) [µM] | MIC (Bacillus thuringiensis [19]) | SMILES | Activity (HeLa [2]) [%] | diameter of the inhibition zone (DIZ) (Bacillus cereus [3]) | Activity (HT-29 [4]) [%] | diameter of the inhibition zone (DIZ) (Candida tropicalis) | Activity (HL-60 [7]) [%] | IC50 [8] [µM] | Activity (MCF7 [10]) [%] | Activity (MCF7 [11]) [%] | Activity (HT-29 [12]) [%] | Activity (SAOS-2 [13]) [%] | Activity (Caco-2 [15]) [%] | diameter of the inhibition zone (DIZ) [16] | diameter of the inhibition zone (DIZ) (Bacillus thuringiensis [17]) | diameter of the inhibition zone (DIZ) (Salmonella typhimurium) | Activity (Caco-2 [18]) [%] | further results
287 | 10.3 | 6.74 | 65.2 | inactive | CC(=O)O[C@H]1CC[C@]2(C)[C@H]3CC=C4[C@@H]5CC(C)(C)CC[C@]5(C(=O)OCc5ccccc5)CC[C@@]4(C)[C@]3(C)CC[C@H]2[C@]1(C)C=O | 68 | inactive | 0.7 | inactive | 51 | 10.7 | 36 | 5 | 29 | 45 | 37 | inactive | inactive | inactive | 1 | MIC (Bacillus subtilis [6]): inactive; diameter of the inhibition zone (DIZ) (Candida albicans): inactive; Activity (HL-60 [20]): 3%; IC50 (Caco-2 [21]): 51.1 µM; diameter of the inhibition zone (DIZ) (Pseudomonas aeruginosa): inactive; diameter of the inhibition zone (DIZ) (Bacillus subtilis [22]): inactive; diameter of the inhibition zone (DIZ) (Staphylococcus aureus): inactive; diameter of the inhibition zone (DIZ) (Saccharomyces cerevisiae): inactive; diameter of the inhibition zone (DIZ) (Nakaseomyces glabratus): inactive; MIC (Bacillus cereus [23]): inactive; diameter of the inhibition zone (DIZ) (Klebsiella pneumoniae): inactive; diameter of the inhibition zone (DIZ) (Cyberlindnera jadinii): inactive; diameter of the inhibition zone (DIZ) (Enterococcus faecalis): inactive; Activity (SAOS-2 [24]): 0%; diameter of the inhibition zone (DIZ) (Micrococcus luteus): inactive; diameter of the inhibition zone (DIZ) (Escherichia coli): inactive; Activity (HeLa [25]): 2%; diameter of the inhibition zone (DIZ) (Proteus vulgaris): inactive
110 | 13.3 | 12.8 | 7.5 | 32 µg/mL (≈ 54.6 µM) | CC(=O)O[C@H]1CC[C@]2(C)[C@H]3CC=C4[C@@H]5CC(C)(C)CC[C@]5(C(=O)O)CC[C@@]4(C)[C@]3(C)CC[C@H]2[C@]1(C)/C=N/NC(N)=S | 65 | 14 mm | 3 | inactive | 67 | 10.1 | 63 | 6 | 26 | 61 | 29 | inactive | 14 mm | inactive | 3 | MIC (Bacillus subtilis [6]; ATCC 6633, 24 h): 32 µg/mL (≈ 54.6 µM); diameter of the inhibition zone (DIZ) (Candida albicans): inactive; Activity (HL-60 [20]): 2%; IC50 (Caco-2 [21]): 30.4 µM; diameter of the inhibition zone (DIZ) (Pseudomonas aeruginosa): inactive; diameter of the inhibition zone (DIZ) (Bacillus subtilis [22]): 14 mm; diameter of the inhibition zone (DIZ) (Staphylococcus aureus): inactive; diameter of the inhibition zone (DIZ) (Saccharomyces cerevisiae): inactive; diameter of the inhibition zone (DIZ) (Nakaseomyces glabratus): inactive; MIC (Bacillus cereus [23]; ATCC 11778, 24 h): 32 µg/mL (≈ 54.6 µM); diameter of the inhibition zone (DIZ) (Klebsiella pneumoniae): inactive; diameter of the inhibition zone (DIZ) (Cyberlindnera jadinii): inactive; diameter of the inhibition zone (DIZ) (Enterococcus faecalis): inactive; Activity (SAOS-2 [24]): 2%; diameter of the inhibition zone (DIZ) (Micrococcus luteus): inactive; diameter of the inhibition zone (DIZ) (Escherichia coli): inactive; Activity (HeLa [25]): 2%; diameter of the inhibition zone (DIZ) (Proteus vulgaris): inactive
